LMPTP inh = LMPTP phosphatase inhibitors, primary screen, biochemical, fluorescence intensity, uHTS | actives 0.22% (n = 360,000) | inhibition, % at 20 µM | Low molecular weight phosphotyrosine protein phosphatase (Homo sapiens), P24666 | recombinant LMPTP-A, OMFP fluorogenic substrate | AID 651560, 2012;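 active = compounds that cut the enzyme signal by at least half of the control window in the single-dose screen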;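 note: plate controls were DMSO wells with enzyme plus substrate for no effect and substrate without enzyme for full effect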
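Test system: LMPTP-A phosphatase enzyme. Amount: LMPTP-A at 0.625 nM final in the reaction. Reagent: OMFP substrate, 400 µM final. Times: 50 min at room temperature. Signal: endpoint fluorescence intensity from OMFP dephosphorylation. Read-out basis: % inhibition. Benchmarks: no-enzyme and uninhibited controls.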
DNMT1 block = human DNMT1 methyltransferase inhibitors, primary screen, biochemical, molecular beacon, fluorescence, HinP1I cleavage, uHTS. DNA (cytosine-5)-methyltransferase 1 (Homo sapiens), P26358. inhibition (reported as % activation of signal), % at 10 µM. actives 0.83% (n = 360,000). AID 588458, 2011; in the data active = inhibition above about 50%
SUMO1 PPI mod = modulators of SUMO1 protein-protein interactions, primary screen, biochemical, uHTS. Small ubiquitin-related modifier 1 (Homo sapiens), P63165. SUMO1 binding to a labelled peptide, TR-FRET, 1 h. inhibition, % at 20 µM. actives 0.33% (n = 360,000). AID 602429, 2012; in the data active = inhibition above about 37%
Scp1 inh = Scp-1 phosphatase inhibitors, primary screen, biochemical, colorimetric, uHTS | Carboxy-terminal domain RNA polymerase II polypeptide A small phosphatase 1 (Homo … | Recombinant Scp1, phosphopeptide, malachite green phosphate absorbance | inhibition, % at 20 µM | actives 0.88% (n = 340,000);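 active = inhibition above about 50% at 20 µM, limit read from the data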;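 note: plate controls were DMSO wells with enzyme for no effect and wells lacking enzyme for full effect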
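Test system: SCP-1 phosphatase catalytic domain, residues 76-261; measured by: colorimetric phosphate reagent with accelerator and stabiliser, absorbance at 630 nm; timing: enzyme reaction 45 min at room temperature, colour 5 min, stabilisation 30 min; also added: Phosphorylated 17-residue peptide substrate; compound dosing: one concentration, 20 µM, with 1.0% DMSO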
STEP block = STEP phosphatase inhibitors, primary screen, biochemical, fluorescence intensity, uHTS | Tyrosine-protein phosphatase non-receptor type 5 (Homo sapiens), P54829 | recombinant STEP, OMFP fluorogenic substrate | inhibition, % at 20 µM | actives 0.25% (n = 360,000) | AID 588621, 2011;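 active = inhibition at 20 µM, scaled per plate between control wells, above about 37%, limit read from the data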;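 note: 0% = DMSO with enzyme and substrate and 100% = substrate only without enzyme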
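System: isolated STEP enzyme; schedule: 20 min enzyme reaction at room temperature, protected from light; medium: Bis-Tris buffer pH 6.0, 2.5 mM DTT, 0.005% Tween 20; signal: fluorescence, 480/540 nm; dosing: single compound dose of 20 µM, 1% DMSO final; also added: OMFP substrate, 25 µM final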
Scp-1 conf = Scp-1 phosphatase inhibitors, retest, confirmation, biochemical, colorimetric, single concentration. shares compounds with Scp1 inh. recombinant SCP-1 catalytic domain, phosphate release, malachite green absorbance. inhibition, % at 20 µM. actives 61% (n = 2,500). AID 540281, 2011;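 note: plate controls were DMSO with enzyme for no effect and buffer wells lacking enzyme for full effect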
MG interference = colorimetric readout interference by compounds, confirmation, artefact control for Scp-1 inhibitor project, biochemical, single concentration. apparent inhibition (interference), % at 20 µM. shares compounds with Scp1 inh. AID 540313, 2011. Colorimetric interference counterscreen, malachite green absorbance 630 nm. 2,500 tested, under 10 active;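 note: compounds added after enzyme reaction finished so only phosphate colour detection is probed; plate controls were DMSO wells with completed Scp-1 reaction for no effect and substrate wells lacking enzyme for full effect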
Scp1 DSF = Scp-1 binding by thermal shift, confirmation, orthogonal assay for Scp-1 inhibitor project, biophysical, differential scanning fluorimetry. thermal shift relative to vanadate control, % at 40 µM. AID 540329, 2011. shares compounds with Scp1 inh. actives 25% (n = 1,500). Recombinant SCP1, Sypro Orange thermal shift Tm;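 active = substances whose mean melting-temperature shift, as a percentage of the reference inhibitor's shift, reaches about 5.3%, limit read from the data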;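 note: 0% = Tm of DMSO wells and 100% = Tm with sodium orthovanadate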
* = called active by the depositor. A selection: hits, their analogues and other compounds. The true share with any hit is near 1.7%.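 Rule for the calls, unless noted: active = inhibition of at least 30% at 20 µM; inactive = the rest.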

Cc1c(C(=O)O)sc2nc3n(c(=O)c12)CCC3 was read as LMPTP inh 0, DNMT1 block 23, SUMO1 PPI mod 2, Scp1 inh 64*, STEP block 7, Scp-1 conf 55*, MG interference -5 and Scp1 DSF 3.
Screening O=C(Nc1nnc(C2CC2)s1)C1CC(=O)N(c2ccc3c(c2)OCCO3)C1 (centres undefined) returned LMPTP inh 3, DNMT1 block 40, SUMO1 PPI mod 5, Scp1 inh 61*, STEP block 3, Scp-1 conf 56*, MG interference -18 and Scp1 DSF 2.
`Cc1ccc(S(=O)(=O)N/N=C\c2cn(CC(N)=O)c3ccccc23)cc1` gave LMPTP inh -1, DNMT1 block 1, SUMO1 PPI mod -7, Scp1 inh -2 and STEP block -4.
For O=C(O)Cc1ccc(S(=O)(=O)N2CCCC2)s1 the results were LMPTP inh 2, DNMT1 block 67*, SUMO1 PPI mod 10, Scp1 inh 93*, STEP block 18, Scp-1 conf 58*, MG interference -22 and Scp1 DSF 0.
For O=C(CCCN1C(=O)/C(=C/c2cccs2)SC1=S)Nc1cc([N+](=O)[O-])ccc1O the results were LMPTP inh 0, DNMT1 block -1, SUMO1 PPI mod -3, Scp1 inh -5 and STEP block 1.
Screening CCCCCC(=O)Nc1cc(S(=O)(=O)N2CCCCC2)ccc1N1CCCCC1 returned LMPTP inh 6, DNMT1 block -2, SUMO1 PPI mod -1, Scp1 inh -1 and STEP block 6.
O=C(CCCC(=O)Nc1cccc(Br)c1)N/N=C/c1cc([N+](=O)[O-])ccc1O was read as LMPTP inh 2, DNMT1 block 1, SUMO1 PPI mod -21, Scp1 inh 56*, STEP block -2, Scp-1 conf 67*, MG interference -10 and Scp1 DSF 7.4*.
`Cc1cccc(NC(=O)CN2C(=O)S/C(=C\c3ccc(-c4cccc(C(=O)O)c4C)o3)C2=O)c1` gave Scp1 inh 78*, Scp-1 conf 81*, MG interference -8 and Scp1 DSF 8.1*.
For Cc1cc(C)n2nc3ccccc3c2n1 the results were LMPTP inh -1, DNMT1 block 9, SUMO1 PPI mod -1, Scp1 inh -5 and STEP block 2.
`CC(C)c1ccc(NC2CCCN(C(=O)CCN3CCCCO3)C2)cc1` (centres undefined) gave LMPTP inh 0, DNMT1 block 0, SUMO1 PPI mod 0, Scp1 inh -2 and STEP block 0.
Screening COC(=O)C[C@H]1CC[C@@H](NC(=O)Nc2c(C)noc2C)[C@@H](CO)O1 returned LMPTP inh -1 and SUMO1 PPI mod 4.
`O=C(Nc1ccccc1Oc1ccccc1)[C@@H]1O[C@H](CO)[C@H](O)[C@H](O)[C@H]1O` gave LMPTP inh -2, DNMT1 block 5, SUMO1 PPI mod 5 and STEP block -3.
For Cc1cc(C)n2nc(SCC(=O)NC3CCCCC3C)nc2n1 (centres undefined) the results were LMPTP inh 0, DNMT1 block -3, SUMO1 PPI mod 1, Scp1 inh -5 and STEP block 2.
